From ChEMBL document CHEMBL1649424, “Design, synthesis, and biological activity of novel 5-((arylfuran/1H-pyrrol-2-yl)methylene)-2-thioxo-3-(3-(trifluoromethyl)phenyl)thiazolidin-4-ones as HIV-1 fusion inhibitors targeting gp41” (J Med Chem, 2011)

Assays:
[1] = tested on: Human immunodeficiency virus 1; assay: Antiviral activity against HIV1 3B infected in human MT2 cells assessed as inhibition viral p24 antigen production after 4 days by ELISA; assay type: functional, organism-based; settings: Human immunodeficiency virus 1, 3B, MT2, 96 h
[2] = Cytotoxicity against human MT2 cells after 4 days by XTT assay; assay type: cell-based
How it was run: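 Cells (5 × 10⁵/mL) mixed with equal volume of compound at graded concentrations and held 4 days at 37 °C. XTT (1 mg/mL) containing 0.02 μM phenazine methosulphate added, then 4 h at 37 °C. Absorbance read at 450 nm. CC₅₀ by CalcuSyn.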

[3] = Selectivity index, ratio of CC50 for human MT2 cells to EC50 for HIV1 3B infected in human MT2 cells; assay type: toxicity, cell-based; settings: MT2 cells (CC50) and HIV1 3B infected MT2 cells (EC50)
How it was run: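 Selectivity index taken as MT-2 CC₅₀ (XTT, 4 days) divided by EC₅₀ against HIV-1 IIIB infection (p24 ELISA).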

[4] = tested on: Human immunodeficiency virus 1; assay: Antiviral activity against HIV1 isolate 92US657 infected in human MT2 cells assessed as inhibition viral p24 antigen production after 4 days by ELISA; assay type: functional, organism-based; settings: Human immunodeficiency virus 1, isolate 92US657, MT2, 96 h

| EC50 [1] [nM] | EC50 [4] [nM] | SMILES | CC50 at 96 h [2] [nM] | selectivity ratio [3] |
| --- | --- | --- | --- | --- |
| 61 | 477 | O=C(O)c1cccc(-c2ccc(/C=C3\SC(=S)N(CCc4ccccc4)C3=O)o2)c1O | 16400 | 269 |
| 74 | 521 | O=C(O)c1cccc(-c2ccc(/C=C3\SC(=S)N(CCc4ccccc4)C3=O)o2)c1Cl | 30400 | 411 |
| 145 | 1080 | O=C(O)c1cccc(-c2ccc(/C=C3\SC(=S)N(CCc4ccccc4)C3=O)o2)c1F | 28100 | 194 |
